In the library only some 2.7% were active in any assay of this set; here they are far more common.
PAD4 FP inh = human PAD4 inhibitors, primary screen, biochemical, fluorescence polarization, 1536-well format. Protein-arginine deiminase type-4 (Homo sapiens), Q9UM07. recombinant PAD4, RCA probe fluorescence polarization. inhibition, % at 6.36 µM. 0.41% of 330,000 active. AID 485272, 2010;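 active = percent inhibition above a cutoff equal to the mean of all tested compounds plus 3 SD, cut at about 15% in these data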;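 also: 0% = PAD4 with RCA probe and DMSO and 100% = probe without PAD4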
RBBP9 inhibitor = human RBBP9 inhibitors, primary screen, biochemical, fluorescence polarization, FP-Rh probe, HTS; Serine hydrolase RBBP9 (Homo sapiens), O75884; recombinant RBBP9; inhibition, % at 7.94 µM; 0.2% of 220,000 active; AID 1515, 2009;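 active = inhibition above the campaign mean of all tested compounds plus 3 SD, cut at about 14% in these data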;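 also: plate controls were DMSO wells with RBBP9 for no effect and wells lacking RBBP9 protein for full effect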
Target sequence (O75884 whole entry, looked up): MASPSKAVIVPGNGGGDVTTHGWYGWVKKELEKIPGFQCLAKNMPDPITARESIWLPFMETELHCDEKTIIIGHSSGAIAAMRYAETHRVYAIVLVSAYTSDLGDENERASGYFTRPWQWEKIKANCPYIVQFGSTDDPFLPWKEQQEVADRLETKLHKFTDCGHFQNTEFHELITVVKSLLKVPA
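Measured by: FP readout at 525/598 nm; material: recombinant human RBBP9; also added: Serine-hydrolase probe FP-Rh, 375 nM pre-mixing; medium: Tris buffer pH 8.0, NaCl, Pluronic; replication: one well per compound; doses: one concentration, 7.94 µM nominal, 0.794% DMSO; timing: preincubation 30 min plus labeling 45 min at 25 °C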
GSTO1 inh = inhibitors of recombinant GSTO1, primary screen, counter-screen for RBBP9 inhibitor project, biochemical, fluorescence polarization; 1.1% of 300,000 active; Glutathione S-transferase omega-1 (Homo sapiens), P78417; inhibition, % at 5.96 µM; activity-based probe fluorescence polarization;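 active = inhibition above the campaign mean inhibition plus 3 SD, cut at about 35% in these data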;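 also: 0% = GSTO1-1 with DMSO and 100% = wells lacking GSTO1-1 enzyme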
SIAE inh = human SIAE inhibitors, primary screen, biochemical, fluorescence polarization, FP-Rh probe, 1536-well HTS; Sialate O-acetylesterase (Homo sapiens), Q9HAT2; SIAE FP-Rh probe binding; inhibition, % at 9.66 µM; 0.69% of 370,000 active;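 active = inhibition above a cutoff: mean of compounds within the control limits plus 3 SD of those, cut at about 17% in these data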;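 also: 0% = plate median of compound wells and 100% = probe without SIAE protein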
PRMT1 inh = PRMT1 methyltransferase inhibitors, primary screen, biochemical, fluorescence polarization. recombinant PRMT1, activity-based probe fluorescence polarization. inhibition, % at 2.79 µM. 1.3% of 370,000 active;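 active = inhibition above about 21% made by adding two undisclosed values, limit read from the data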
Target sequence (Q99873 whole entry, looked up): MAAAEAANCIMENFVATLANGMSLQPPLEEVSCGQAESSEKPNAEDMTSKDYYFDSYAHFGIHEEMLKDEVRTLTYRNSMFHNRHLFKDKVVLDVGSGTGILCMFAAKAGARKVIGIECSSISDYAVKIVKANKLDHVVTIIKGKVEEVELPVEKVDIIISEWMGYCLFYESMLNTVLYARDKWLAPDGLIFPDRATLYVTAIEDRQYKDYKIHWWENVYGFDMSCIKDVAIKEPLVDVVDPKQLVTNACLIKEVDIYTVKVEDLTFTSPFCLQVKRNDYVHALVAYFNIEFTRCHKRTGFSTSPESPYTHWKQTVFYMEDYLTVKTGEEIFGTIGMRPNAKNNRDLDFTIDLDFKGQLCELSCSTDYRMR
PAD4 FP conf = human PAD4 inhibitors, confirmation, biochemical, fluorescence polarization | shares compounds with PAD4 FP inh | recombinant PAD4, RCA probe fluorescence polarization | inhibition, % at 6.36 µM | 28% of 1,200 active | AID 488796, 2010;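 active = mean inhibition across replicates above the hit cutoff set by the earlier primary screen, cut at about 15% in these data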;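 also: inhibitors block active-site labeling by the probe so polarization falls; 0% = PAD4 with probe and DMSO and 100% = probe without PAD4 enzyme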
PRMT1 confirm = PRMT1 methyltransferase inhibitors, confirmation, biochemical, fluorescence polarization, triplicate. shares compounds with PRMT1 inh. recombinant His-PRMT1, activity-based probe fluorescence polarization. inhibition, % at 2.79 µM. 42% of 3,300 active. AID 687036, 2013;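 active = mean inhibition across replicates above the hit cutoff derived for the earlier primary screen, cut at about 22% in these data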
SIAE confirm = human SIAE inhibitors, retest, confirmation, biochemical, fluorescence polarization, FP-Rh probe, triplicate | shares compounds with SIAE inh | SIAE FP-Rh activity-based probe | inhibition, % at 9.66 µM | 13% of 2,300 active | AID 1117263, 2014;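 active = mean inhibition of the replicates above the hit cutoff set in the primary screen, cut at about 17% in these data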;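 also: 0% = SIAE with DMSO and probe and 100% = probe without SIAE; inhibitors lower polarization as more probe stays unbound to SIAE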
Active calls of the source: *; . = no result given; + = active, no number.

SMILES	PAD4 FP inh	RBBP9 inhibitor	GSTO1 inh	SIAE inh	PRMT1 inh	PRMT1 confirm	others
CCOC(=O)c1c(/N=C/c2c(O)n(-c3ccc(F)cc3)c(=S)[nH]c2=O)sc2c1CCCC2	2	-1	2	-7	27*	-8
CN1C(=O)C(=Cc2cn(CC(=O)N3CCCC3)c3ccccc23)C(=O)N(C)C1=O	-3	.	11	-7	32*	-4
Cc1cc(N2CCCCC2)ccc1C=C1C(=O)N(C)C(=S)N(C)C1=O	-10	-4	-10	-17	29*	22*
O=C1NC(=O)N(Cc2ccco2)C(=O)/C1=C/C=C/c1ccco1	-6	1	28	-15	61*	13
CN1C(=O)C(=Cc2cn(CC#N)c3ccccc23)C(=O)N(C)C1=O	.	.	.	-6	32*	11
CC(=O)OCC(=O)[C@H]1CC[C@H]2[C@@H]3CC[C@H]4C[C@H](O)CC[C@]4(C)[C@H]3C(=O)C[C@]12C	-2	.	4	-5	-3	.
COC(=O)C1=C(c2cccc(OC)c2OC)C[C@@H]2CC[C@H]1N2C(=O)NCc1ccc(F)cc1	28*	.	7	2	-1	.	PAD4 FP conf=5
CCC1(c2ccccc2)C(=O)NC(=O)NC1=O	-7	.	.	10	0	.
COc1ccc(P2(=O)Nc3ccccc3N2)cc1	-2	-5	13	15	-2	.
Cc1nn(CCC#N)c2c1P(=S)(N1CCCC1)OC(c1ccc(F)cc1)=N2 (stereo not drawn)	0	-11	6	6	77*	44*
CCN(CC)c1ccc(N=Cc2c(O)n(Cc3ccco3)c(=O)[nH]c2=O)cc1	16*	9	28	17	21	.	PAD4 FP conf=8
O=c1c2ccccc2nc(/C=C/c2ccccc2F)n1-c1ccccc1O	4	.	-7	-19	3	.
C=CCOC(=O)C1C(C(=O)O)C2(Cl)C(Cl)=C(Cl)C1(Cl)C2(Cl)Cl (stereo not drawn)	.	.	.	2	64*	6
Cc1ccc(C2C(S(C)(=O)=O)=C(O)C(=O)N2c2ccccc2)cc1 (stereo not drawn) (tested in a mixture with another compound)	2	-3	-3	1	0	.
CC/C(=N\NC(=S)Nc1ccccc1)c1c(O)[nH]c(=O)[nH]c1=O	-2	1	-1	2	45*	46*
C=CCN1C(=O)/C(=C/c2ccc3c(c2)CCCN3CCC)C(=O)NC1=S	-3	-7	8	-11	26*	8
CN1CCN(c2cccc3c2C(=O)c2ccccc2C3=O)CC1	.	-2	.	-6	13	.
CCOc1ccc(CN2CCCC(C(=O)c3ccccc3OC)C2)cc1 (stereo not drawn)	-5	.	4	-2	-2	.
[Cl][Pt+2][Cl].[NH-]C1CCCCC1[NH-] (stereo not drawn)	2	.	6	4	47*	8
COC(=O)C1=C(c2ccc(-c3ccccc3)c(F)c2)C[C@@H]2CC[C@H]1N2C(=O)N1CCC(C)CC1	-5	.	.	-4	2	.
O=c1[nH]c(=O)n(Cc2ccco2)c(O)c1/C=N/N1CCCCCC1	-6	0	-7	1	4	.
Cc1cc(N2CCNC[C@H]2C)ccc1N1CC[C@H](O)C1	.	.	.	6	41*	-2
O=C1NC(=O)N(Cc2ccccc2)C(=O)/C1=C\C=C\c1ccco1	-12	-9	11	-20	36*	1
CSc1ncc(/C=C2/C(=O)NC(=O)N(C3CCCCC3)C2=O)cn1	-4	-2	16	1	26*	19
CCCNC(=O)c1c(N)n(Cc2ccc3c(c2)OCO3)c2nc3ccccc3nc12	-7	-1	16	.	.	.
SMILES	PAD4 FP inh	RBBP9 inhibitor	GSTO1 inh	SIAE inh	PRMT1 inh	PRMT1 confirm	others
CC12C(C(=O)O)C1(c1ccccc1)C2C(=O)O (stereo not drawn)	.	.	.	-1	-1	.
Cn1c(O)c(C2=NNC(c3ccc(Cl)cc3)C2)c(=O)n(C)c1=O (stereo not drawn)	4	-7	3	7	0	.
CCC(C)n1c(O)c(C=Nc2cccc(C(F)(F)F)c2)c(=O)[nH]c1=S (stereo not drawn)	22*	-9	-8	-8	4	.	PAD4 FP conf=0
CCOC(=O)c1nc2ccccc2c(=O)n1-c1ccc(C)cc1C	-1	-5	2	-6	-1	.
Cc1cc(/C=C2\C(=O)NC(=O)N(Cc3ccco3)C2=O)c(C)n1-c1ccc(O)cc1	-4	2	-7	-6	29*	-5
Clc1ccc(-c2nc3ccc(Cl)cn3c2CN2CCCCC2)cc1	.	.	.	-8	-3	.
C=CCN=C(SCC(=O)c1ccc(Cl)cc1)c1c(O)n(C)c(=O)n(C)c1=O	2	-14	4	-3	29*	31*
O=P(Nc1ccccc1)(Oc1ccccc1)Oc1ccccc1	6	-5	0	2	82*	2
CCCCCCn1c(O)c(C=Nc2ccccc2N2CCOCC2)c(=O)[nH]c1=S	0	-6	-7	0	13	.
Cc1ccc2cc(C=C(C#N)C#N)c(Cl)nc2c1	-5	-5	24	8	52*	22*
COc1ccc(CN2CCN(C(=O)COc3ccc4ccccc4c3)CC2)c(OC)c1	-6	.	-2	1	0	.
CCN(CCO)c1ccc(N=Cc2c(O)n(C)c(=S)[nH]c2=O)cc1	40*	7	48*	0	21*	.	PAD4 FP conf=-6
CCN1/C(=C/C=C/C2=[N+](CC)c3ccccc3C2(C)C)C(C)(C)c2ccccc21	.	.	.	+	156*	131*	SIAE confirm=+
CN(C)c1ccc2c(c1)N=C(c1ccco1)OP2(=S)N1CCOCC1 (stereo not drawn)	-1	-9	15	13	26*	50*
C=C1C(=O)O[C@@H]2C[C@@H](C)[C@@H]3C=CC(=O)[C@@]3(C)[C@@H](OC(=O)CC(=O)O[C@H]3[C@@H]4C(=C)C(=O)O[C@@H]4C[C@@H](C)[C@@H]4C=CC(=O)[C@]43C)[C@H]12	-12	.	-17	-2	29*	26*
O=c1c2ccccc2nc(-c2ccccc2)n1-c1cccnc1	-2	0	-1	2	-1	.
C[N+]1(C)C2CC(OC(=O)[C@H](CO)c3ccccc3)CC1C1OC12 (stereo partly drawn)	-2	.	4	-1	-1	.
O=C(O)Cn1cc(C=C2C(=O)NC(=O)NC2=O)c2ccccc21	-3	.	-2	-13	12	.
Cc1ccc(-n2c(C)cc(/C=C3/C(=O)NC(=O)N(Cc4ccco4)C3=O)c2C)cc1	-4	-10	7	-9	17	.

Bioassay records deposited in PubChem by The Scripps Research Institute Molecular Screening Center.
